# Measurements from ChEMBL document CHEMBL1926573, “Synthesis, antiproliferative activity and genotoxicity of novel anthracene-containing aminophosphonates and a new anthracene-derived Schiff base” (Bioorg Med Chem, 2012).
# The source made the active and inactive calls. The calls are words filed in the database; no cut-off is given here.
# How the values were obtained:
# HT-29 = test: Cytotoxicity against human HT-29 cells after 24 hrs by MTT assay; format: functional, cell-based; details: HT-29, 24 h
# Method in brief: (§1)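 Human tumor lines were grown in RPMI 1640 (MCF-7, HBL-100) or high-glucose DMEM (others) with 10% FCS at 37.5 °C and 5% CO2. Cells were seeded at 1×10^4/well, allowed to adhere 24 h, then exposed 24 h to 1–0.0681 mg/ml (1.47-fold dilutions) from DMSO stock diluted in PBS, with DMSO ≤1%. Doxorubicin was the reference. MTT-formazan was read at 580 nm. IC50 by non-linear regression; mean ± SD of three experiments.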
# Bone marrow cell [1] = test: Induction of mitosis in ICR mouse bone marrow cells assessed as mitotic index at 10 mg/kg, ip after 48 hrs; format: functional; details: route intraperitoneal
# Method in brief: (§2)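 ICR mice (male and female, 20 ± 1.5 g; 4 males + 4 females per treated group, 10 per control group) given compound ip at 10 or 100 mg/kg; mitomycin C 3.5 mg/kg positive control, 0.9% saline negative control. Colchicine 0.4 mg/kg ip 1 h before femoral marrow harvest at 24 or 48 h. Cells put in 0.075 M KCl (37 °C, 20 min), fixed in methanol–acetic acid 3:1, stained with Giemsa. ≥50 metaphases scored per animal. Mitotic index counted in 1500 cells per animal. Group mean ± SEM, Student's t-test.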
# Bone marrow cell [2] = test: Induction of clastogenic effect in ICR mouse bone marrow cells assessed as chromosomal aberration at 10 mg/kg, ip after 24 hrs; format: functional; details: route intraperitoneal; method in brief: as §2
# Bone marrow cell [3] = test: Induction of mitosis in ICR mouse bone marrow cells assessed as mitotic index at 10 mg/kg, ip after 24 hrs; format: functional; details: route intraperitoneal; method in brief: as §2
# HeLa = test: Cytotoxicity against human HeLa cells after 24 hrs by MTT assay; format: functional, cell-based; method in brief: as §1
# HBL-100 [4] = test: Cytotoxicity against human HBL100 cells after 24 hrs by MTT assay; format: functional, cell-based; details: HBL-100, 24 h; method in brief: as §1
# MDA-MB-231 = test: Cytotoxicity against human MDA-MB-231 cells after 24 hrs by MTT assay; format: functional, cell-based; details: MDA-MB-231, 24 h; method in brief: as §1
# MCF7 = test: Cytotoxicity against human MCF7 cells after 24 hrs by MTT assay; format: functional, cell-based; details: MCF7, 24 h; method in brief: as §1
# HepG2 = test: Cytotoxicity against human HepG2 cells after 24 hrs by MTT assay; format: functional, cell-based; details: HepG2, 24 h; method in brief: as §1
# 647-V = test: Cytotoxicity against human 647V cells after 24 hrs by MTT assay; format: functional, cell-based; method in brief: as §1
# Bone marrow cell [5] = test: Induction of clastogenic effect in ICR mouse bone marrow cells assessed as chromosomal aberration at 10 mg/kg, ip after 48 hrs; format: functional; details: route intraperitoneal; method in brief: as §2
# HBL-100 [6] = test: Ratio of Doxorubicin IC50 to compound IC50 for human HBL100 cells after 24 hrs by MTT assay; format: functional
# Bone marrow cell [7] = test: Induction of mitosis in ICR mouse bone marrow cells assessed as mitotic index at 100 mg/kg, ip after 48 hrs; format: functional; details: route intraperitoneal; method in brief: as §2
# Bone marrow cell [8] = test: Induction of clastogenic effect in ICR mouse bone marrow cells assessed as chromosomal aberration at 100 mg/kg, ip after 48 hrs; format: functional; details: route intraperitoneal; method in brief: as §2
# Bone marrow cell [9] = test: Antiproliferative activity in ICR mouse bone marrow cells assessed as inhibition of cell division at 10 to 100 mg/kg, ip measured after 48 hrs; format: functional, organism-based; method in brief: as §2
# Bone marrow cell [10] = test: Induction of mitosis in ICR mouse bone marrow cells assessed as mitotic index at 100 mg/kg, ip after 24 hrs; format: functional; details: route intraperitoneal; method in brief: as §2
# Bone marrow cell [11] = test: Induction of clastogenic effect in ICR mouse bone marrow cells assessed as chromosomal aberration at 100 mg/kg, ip after 24 hrs; format: functional; details: route intraperitoneal; method in brief: as §2
# [12] = Drug uptake in nuclei of human HBL100 cells at non-toxic concentration after 24 hrs by fluorescent microscopic analysis; format: ADME, cell-based, Nucleus; details: hbl-100, 24 h
# Method in brief: (§3)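 HBL-100 cells were seeded at 1×10^5/ml on diagnostic slides, adhered overnight (37.5 °C, 5% CO2), and exposed 24 h to non-toxic concentrations. Intrinsic anthracene fluorescence was imaged by fluorescence microscopy to locate subcellular distribution.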
# [13] = Drug uptake in nuclear membrane of human HBL100 cells at non-toxic concentration after 24 hrs by fluorescent microscopic analysis; format: ADME, cell membranes; details: hbl-100, 24 h; method in brief: as §3
# [14] = Drug uptake in cytoplasm of human HBL100 cells at non-toxic concentration after 24 hrs by fluorescent microscopic analysis; format: ADME, cell-based; details: hbl-100, 24 h; method in brief: as §3
# Bone marrow cell [15] = test: Induction of clastogenic effect in ICR mouse bone marrow cells assessed as chromosomal breaks and fragmentation at 10 to 100 mg/kg, ip; format: functional; details: dose mg/kg 10-100; route intraperitoneal; method in brief: as §2
# Bone marrow cell [16] = test: Induction of clastogenic effect in ICR mouse bone marrow cells assessed as rearrangement in centromere to centromeric fusion at 10 to 100 mg/kg, ip; format: functional; details: dose mg/kg 10-100; route intraperitoneal; method in brief: as §2
# Bone marrow cell [17] = test: Induction of clastogenic effect in ICR mouse bone marrow cells assessed as chromosomal aberration at 3.5 mg/kg, ip after 48 hrs; format: functional; details: route intraperitoneal; method in brief: as §2
# Bone marrow cell [18] = test: Induction of mitosis in ICR mouse bone marrow cells assessed as mitotic index at 3.5 mg/kg, ip after 48 hrs; format: functional; details: route intraperitoneal; method in brief: as §2
# Bone marrow cell [19] = test: Induction of mitosis in ICR mouse bone marrow cells assessed as mitotic index at 3.5 mg/kg, ip after 24 hrs; format: functional; details: route intraperitoneal; method in brief: as §2
# Bone marrow cell [20] = test: Induction of clastogenic effect in ICR mouse bone marrow cells assessed as chromosomal breaks and fragmentation at 3.5 mg/kg, ip after 24 hrs; format: functional; details: route intraperitoneal; method in brief: as §2
# Bone marrow cell [21] = test: Induction of clastogenic effect in ICR mouse bone marrow cells assessed as rearrangement in centromere to centromeric fusion at 3.5 mg/kg, ip after 24 hrs; format: functional; details: route intraperitoneal; method in brief: as §2
# Bone marrow cell [22] = test: Induction of clastogenic effect in ICR mouse bone marrow cells assessed as chromosomal aberration at 3.5 mg/kg, ip after 24 hrs; format: functional; details: route intraperitoneal; method in brief: as §2
SMILES,IC50 (HT-29) [mg/L],Activity (Bone marrow cell [1]),Activity (Bone marrow cell [2]) [%],Activity (Bone marrow cell [3]),IC50 (HeLa) [mg/L],IC50 (HBL-100 [4]) [mg/L],IC50 (MDA-MB-231) [mg/L],IC50 (MCF7) [mg/L],IC50 (HepG2) [mg/L],IC50 (647-V) [mg/L],Activity (Bone marrow cell [5]) [%],Activity (Bone marrow cell [7]),Activity (Bone marrow cell [8]) [%],Activity (Bone marrow cell [10]),Activity (Bone marrow cell [11]) [%],also measured
CCOP(=O)(OCC)C(NCc1ccco1)c1c2ccccc2cc2ccccc12 (configuration not stated),110,10.1 ‰,6.25,15.1 ‰,120,70,70,100,110,70,4.75,–,–,–,–,Ratio IC50 (HBL-100 [6]): 2
C(=N\Cc1ccco1)/c1c2ccccc2cc2ccccc12,200,10.2 ‰,4.75,11.3 ‰,360,460,450,260,120,80,4.43,15.2 ‰,5.5,12.4 ‰,5.5,Activity (Bone marrow cell [9]): inactive
CCOP(=O)(OCC)C(Nc1ccc(C)cc1)c1c2ccccc2cc2ccccc12 (configuration not stated),> 2000,11.9 ‰,4.75,13.4 ‰,1940,730,> 2000,> 2000,> 2000,> 2000,6,11.8 ‰,8,16.1 ‰,8.5,Drug uptake [12]: Active; Drug uptake [13]: Active
COc1cccc2c1C(=O)c1c(O)c3c(c(O)c1C2=O)C[C@@](O)(C(=O)CO)C[C@@H]3O[C@H]1C[C@H](N)[C@H](O)[C@H](C)O1.Cl [DOXORUBICIN HYDROCHLORIDE],580,–,–,–,< 68,140,< 68,< 68,< 68,< 68,–,–,–,–,–,–
Cc1ccc(/N=C/c2c3ccccc3cc3ccccc23)cc1,80,8.45 ‰,5.25,12.6 ‰,170,310,120,450,180,130,5,11.7 ‰,6.5,10.7 ‰,6.57,Drug uptake [14]: Active; Activity (Bone marrow cell [15]): 35.6%; Activity (Bone marrow cell [16]): 62.17%
CO[C@@]12[C@H](COC(N)=O)C3=C(C(=O)C(C)=C(N)C3=O)N1C[C@@H]1N[C@@H]12 [MITOMYCIN],–,–,–,–,–,–,–,–,–,–,–,–,–,–,–,Activity (Bone marrow cell [17]): 15.8%; Activity (Bone marrow cell [18]): 7.29 ‰; Activity (Bone marrow cell [19]): 5.49 ‰; Activity (Bone marrow cell [20]): 75.1%; Activity (Bone marrow cell [21]): 24.9%; Activity (Bone marrow cell [22]): 30.5%
COP(=O)(OC)C(Nc1ccc(C)cc1)c1c2ccccc2cc2ccccc12 (configuration not stated),> 2000,15.6 ‰,4,12.6 ‰,> 2000,20,880,450,830,600,4.75,14.1 ‰,6,12 ‰,5.5,Activity (Bone marrow cell [9]): inactive
